Results: ChEMBL document CHEMBL1136393, “4-(3,4-dihydro-1H-isoquinolin-2yl)-pyridines and 4-(3,4-dihydro-1H-isoquinolin-2-yl)-quinolines as potent NR1/2B subtype selective NMDA receptor antagonists” (Bioorg Med Chem Lett, 2003)

Legend:
[1] = Inhibition of [3H]25-6981 binding to N-methyl-D-aspartate glutamate receptor 2B of rat brain
[2] = biological target: T1, Muscarinic acetylcholine receptor M1 (Rattus norvegicus, UniProt P08482); test: Binding affinity towards Muscarinic acetylcholine receptor M1 in […] using [3H]pirenzepine as radioligand
T1 sequence (P08482 whole entry): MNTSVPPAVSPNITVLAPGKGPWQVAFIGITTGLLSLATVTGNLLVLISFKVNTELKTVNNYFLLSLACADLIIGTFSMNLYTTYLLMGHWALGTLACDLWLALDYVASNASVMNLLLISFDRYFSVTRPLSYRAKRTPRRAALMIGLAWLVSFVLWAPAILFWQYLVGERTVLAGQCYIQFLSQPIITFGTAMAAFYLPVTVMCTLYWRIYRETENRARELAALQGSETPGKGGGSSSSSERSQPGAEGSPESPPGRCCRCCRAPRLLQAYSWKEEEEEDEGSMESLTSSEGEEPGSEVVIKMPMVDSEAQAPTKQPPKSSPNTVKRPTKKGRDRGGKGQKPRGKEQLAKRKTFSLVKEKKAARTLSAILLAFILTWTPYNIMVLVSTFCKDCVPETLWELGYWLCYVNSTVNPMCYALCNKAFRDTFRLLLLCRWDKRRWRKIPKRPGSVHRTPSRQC

[3] = biological target: T2, Adrenergic receptor alpha-1 (Rattus norvegicus, UniProt P15823+P23944+P43140); test: Binding affinity towards alpha receptor in rat brain using [3H]prazosin as radioligand; format: tissue-based
T2 sequence (P15823 whole entry): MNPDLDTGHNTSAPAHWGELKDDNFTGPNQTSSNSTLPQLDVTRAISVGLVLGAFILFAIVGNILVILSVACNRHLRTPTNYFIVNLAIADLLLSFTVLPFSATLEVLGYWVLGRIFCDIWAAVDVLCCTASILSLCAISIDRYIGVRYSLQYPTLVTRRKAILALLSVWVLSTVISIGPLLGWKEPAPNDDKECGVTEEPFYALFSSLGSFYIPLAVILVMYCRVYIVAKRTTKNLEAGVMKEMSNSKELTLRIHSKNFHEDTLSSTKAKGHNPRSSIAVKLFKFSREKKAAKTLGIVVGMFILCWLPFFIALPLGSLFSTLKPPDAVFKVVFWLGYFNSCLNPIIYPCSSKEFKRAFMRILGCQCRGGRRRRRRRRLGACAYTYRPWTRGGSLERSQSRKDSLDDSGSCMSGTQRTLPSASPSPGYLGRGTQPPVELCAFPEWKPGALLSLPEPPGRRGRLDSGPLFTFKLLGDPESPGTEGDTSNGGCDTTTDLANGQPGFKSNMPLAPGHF
T2 sequence (P23944 whole entry): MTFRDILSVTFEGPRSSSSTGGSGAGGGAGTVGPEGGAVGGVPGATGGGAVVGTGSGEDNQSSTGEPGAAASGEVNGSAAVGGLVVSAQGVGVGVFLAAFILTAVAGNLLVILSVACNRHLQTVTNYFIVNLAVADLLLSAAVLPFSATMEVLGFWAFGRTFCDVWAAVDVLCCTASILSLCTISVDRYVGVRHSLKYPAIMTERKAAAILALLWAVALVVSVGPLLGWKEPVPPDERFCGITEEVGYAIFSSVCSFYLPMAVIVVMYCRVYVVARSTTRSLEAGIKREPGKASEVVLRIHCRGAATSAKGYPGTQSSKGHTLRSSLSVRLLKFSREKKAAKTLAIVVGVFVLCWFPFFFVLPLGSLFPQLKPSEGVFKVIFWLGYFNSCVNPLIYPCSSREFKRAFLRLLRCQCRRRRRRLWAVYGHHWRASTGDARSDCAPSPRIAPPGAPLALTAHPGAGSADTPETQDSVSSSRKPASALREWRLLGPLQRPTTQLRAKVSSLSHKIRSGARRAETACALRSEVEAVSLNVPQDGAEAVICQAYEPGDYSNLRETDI
T2 sequence (P43140 whole entry): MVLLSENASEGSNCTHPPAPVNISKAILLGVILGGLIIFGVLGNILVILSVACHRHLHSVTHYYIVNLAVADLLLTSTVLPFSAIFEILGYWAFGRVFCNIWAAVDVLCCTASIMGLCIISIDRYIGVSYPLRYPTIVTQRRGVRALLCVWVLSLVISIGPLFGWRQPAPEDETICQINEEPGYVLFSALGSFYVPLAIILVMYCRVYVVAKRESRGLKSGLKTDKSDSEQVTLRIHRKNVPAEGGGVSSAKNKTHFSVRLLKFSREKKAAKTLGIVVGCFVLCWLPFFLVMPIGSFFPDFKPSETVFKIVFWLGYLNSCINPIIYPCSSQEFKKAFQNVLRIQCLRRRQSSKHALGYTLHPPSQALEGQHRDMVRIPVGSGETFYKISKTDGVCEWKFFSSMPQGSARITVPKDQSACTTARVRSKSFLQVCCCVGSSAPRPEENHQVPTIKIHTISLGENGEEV

[4] = Binding affinity towards N-methyl-D-aspartate (NMDA) receptor in rat brain using [3H]-25-6981 as radioligand; format: tissue-based
[5] = biological target: T2, Adrenergic receptor alpha-1; test: Binding affinity towards Alpha-1 adrenergic receptor in rat brain using [3H]prazosin; format: tissue-based
[6] = test system: Mus musculus; test: In vivo effective dose in mice after intraperitoneal administration using standard sound induced seizures assay; format: functional; details: ip
In short: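 DBA/2 mice; compound given intraperitoneally 30 min before sound-induced seizure testing; ED50 in mg/kg.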

[7] = biological target: T1, Muscarinic acetylcholine receptor M1; test: Binding affinity towards muscarinic acetylcholine receptor M1 in […] using [3H]pirenzepine as radioligand

Ki [1] [nM] | Ki [2] [nM] | Ki [3] [nM] | Ki [4] [nM] | Ki [5] [nM] | Ki [7] [nM] | SMILES | ED50 [6] [mg/kg]
75 | – | – | – | – | – | Cc1cc(N2CCc3ccccc3C2)c2ccccc2n1 | –
– | 60000 | 20000 | 15 | – | – | Cc1cc(N2CCc3ccccc3C2)cc(NC(=O)CO)n1 | –
2 | – | – | – | 2300 | – | OCCNc1ccnc(N2CCc3ccccc3C2)c1 | 13
– | 400 | 2100 | 2 | – | – | Nc1cc(N2CCc3ccccc3C2)ccn1 | –
– | – | 120 | 19 | – | – | Nc1cc(N2CCc3ccccc3C2)c2ccccc2n1 | –
– | 6800 | 3500 | 2 | – | – | Cc1cc(N2CCc3ccccc3C2)cc(NCCO)n1 | 18
230 | – | – | – | – | – | Clc1ccc2c(c1)CCN(c1ccncc1)C2 | –
– | 11000 | 12000 | 8 | – | – | CCOC(=O)C(=O)Nc1cc(N2CCc3ccccc3C2)cc(C)n1 | –
25 | – | – | – | 2200 | 900 | CC1CN(c2ccncc2)Cc2ccccc21 (stereo not given) | –
28000 | – | – | – | – | – | COc1cc2c(cc1OC)CN(c1ccncc1)CC2 | –
26 | – | – | – | 3800 | 650 | Clc1cccc2c1CN(c1ccncc1)CC2 | –
37 | – | – | – | 1300 | 1000 | Clc1ccc2c(c1)CN(c1ccncc1)CC2 | –
– | 2600 | 1500 | 4 | – | – | Cc1cc(N2CCc3ccccc3C2)cc(N)n1 | –
8 | – | – | – | 1500 | 660 | Clc1cccc2c1CCN(c1ccncc1)C2 | 2
– | – | 5700 | 8 | – | – | Cc1cc(N2CCc3ccccc3C2)ccn1 | –
– | 6700 | 1700 | 22 | – | – | OCCNc1cc(N2CCc3ccccc3C2)c2ccccc2n1 | –
29 | – | – | – | 3200 | 2600 | c1ccc2c(c1)CCN(c1ccnc3ccccc13)C2 | 25
3.5 | – | – | – | 430 | – | OCCNc1cc(N2CCc3ccccc3C2)nc2ccccc12 | < 12
8 | – | – | – | 5800 | 720 | c1ccc2c(c1)CCN(c1ccncc1)C2 | 3
– | – | – | – | 12 | – | C[C@@H]([C@H](O)c1ccc(O)cc1)N1CCC(Cc2ccccc2)CC1 [(R,S)-IFENPRODIL] | 16
